Values after ≈ are worked out from the molar mass of the structure shown.
Experiments:
[1] = test system: Mycobacterium tuberculosis; experiment: Growth inhibition of Mycobacterium tuberculosis H37Ra ATCC 25177 at active stage measured after 8 days by XTT dye based two fold dilution method; format: functional; conditions: H37Ra ATCC 25177, 192 h
How it was run: (§1)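 MTB H37Ra was grown in Dubos medium, then exposed in Mycobacterium pheli minimal medium (pH 6.6) to compounds dissolved in DMSO. The assay ended on day 8 (active) or day 12 (dormant). Viable cells were measured by XTT reduction menadione assay at 470 nm, blank-corrected, relative to vehicle control. Triplicates were expressed as mean ± SD. MIC came from dose-response curves.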

[2] = test system: Mycobacterium tuberculosis; experiment: Growth inhibition of Mycobacterium bovis BCG ATCC 35743 at dormant stage at 25 ug/ml measured after 12 days by nitrate reductase dye based two fold dilution method relative to control; format: functional; conditions: BCG str. ATCC 35743, 288 h, read-out: GI
How it was run: (§2)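 M. bovis BCG was grown in Dubos medium and assayed in Mycobacterium pheli minimal medium (pH 6.6), with compounds from DMSO stocks. Incubation lasted 8 days for active and 12 days for dormant cultures. Viability was read by nitrate reductase at 540 nm against cell-free blanks, with vehicle set as 100% growth. Primary screen was at 30, 10 and 3 µg/ml, in triplicate, mean ± SD. MIC was taken from dose-response curves.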

[3] = test system: Mycobacterium tuberculosis; experiment: Growth inhibition of Mycobacterium bovis BCG ATCC 35743 at dormant stage at 6.25 ug/ml measured after 12 days by nitrate reductase dye based two fold dilution method relative to control; format: functional; conditions: BCG str. ATCC 35743, 288 h, read-out: GI; how it was run: as §2
Pseudomonas fluorescens [4] = experiment: Growth inhibition of Pseudomonas fluorescens NCIM 2036 at 30 ug/ml measured after 8 hrs relative to control; format: functional; conditions: NCIM 2036, 8 h, read-out: GI
How it was run: (§3)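 Bacteria grown in LB at 37 °C and 180 rpm to OD 1. Compounds added to wells, then 0.1% inoculum of 1 OD culture (620 nm). Growth read as OD at 620 nm after 8 h for gram-negative and after 12 h for gram-positive strains.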

Pseudomonas fluorescens [5] = experiment: Antibacterial activity against Pseudomonas fluorescens NCIM 2036 measured after 8 hrs; format: functional; conditions: NCIM 2036, 8 h; how it was run: as §3
[6] = Cytotoxicity against human PANC1 cells measured after 48 hrs by MTT assay; format: toxicity, cell-based, PANC-1
[7] = Cytotoxicity against […]-differentiated human THP1 cells assessed as growth inhibition at 100 ug/ml measured after 48 hrs by MTT assay relative to control; format: toxicity, cell-based, THP-1; conditions: read-out: GI
How it was run: (§4)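 MTT assay with 48 h compound exposure. THP-1 macrophages made by 24 h PMA treatment. Each concentration tested in triplicate in one experiment. % cytotoxicity = (control−test)/(control−blank)×100, with control = cells + DMSO and blank = medium without cells. IC50 from % survival versus concentration plots.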

Escherichia coli [8] = experiment: Growth inhibition of Escherichia coli NCIM 2688 at 30 ug/ml measured after 8 hrs relative to control; format: functional; conditions: NCIM 2688, 8 h, read-out: GI; how it was run: as §3
[9] = test system: Mycobacterium tuberculosis; experiment: Growth inhibition of Mycobacterium bovis BCG ATCC 35743 at active stage at 6.25 ug/ml measured after 8 days by nitrate reductase dye based two fold dilution method relative to control; format: functional; conditions: BCG str. ATCC 35743, 192 h, read-out: GI; how it was run: as §2
Staphylococcus aureus [10] = experiment: Growth inhibition of Staphylococcus aureus NCIM 2010 at 3 ug/ml measured after 12 hrs relative to control; format: functional; conditions: NCIM 2010, 12 h, read-out: GI; how it was run: as §3
[11] = Cytotoxicity against human A549 cells assessed as growth inhibition at 100 ug/ml measured after 48 hrs by MTT assay relative to control; format: toxicity, cell-based; conditions: read-out: GI
[12] = Cytotoxicity against primary HUVEC assessed as growth inhibition at 100 ug/ml measured after 48 hrs by MTT assay relative to control; format: toxicity, cell-based; conditions: human, read-out: GI
[13] = test system: Mycobacterium tuberculosis; experiment: Growth inhibition of Mycobacterium tuberculosis H37Ra ATCC 25177 at dormant stage at 0.78 ug/ml measured after 12 days by XTT dye based two fold dilution method relative to control; format: functional; conditions: H37Ra ATCC 25177, 288 h, read-out: GI; how it was run: as §1
Escherichia coli [14] = experiment: Antibacterial activity against Escherichia coli NCIM 2688 measured after 8 hrs; format: functional; conditions: NCIM 2688, 8 h; how it was run: as §3
Bacillus subtilis [15] = experiment: Growth inhibition of Bacillus subtilis NCIM 2079 at 10 ug/ml measured after 12 hrs relative to control; format: functional; conditions: NCIM 2079, 12 h, read-out: GI; how it was run: as §3
[16] = test system: Mycobacterium tuberculosis; experiment: Growth inhibition of Mycobacterium tuberculosis H37Ra ATCC 25177 at active stage at 3.13 ug/ml measured after 8 days by XTT dye based two fold dilution method relative to control; format: functional; conditions: H37Ra ATCC 25177, 192 h, read-out: GI; how it was run: as §1
[17] = test system: Mycobacterium tuberculosis; experiment: Growth inhibition of Mycobacterium bovis BCG ATCC 35743 at active stage at 50 ug/ml measured after 8 days by nitrate reductase dye based two fold dilution method relative to control; format: functional; conditions: BCG str. ATCC 35743, 192 h, read-out: GI
[18] = Cytotoxicity against human THP1 cells assessed as growth inhibition at 100 ug/ml measured after 48 hrs by MTT assay relative to control; format: toxicity, cell-based, THP-1; conditions: read-out: GI; how it was run: as §4
[19] = test system: Mycobacterium tuberculosis; experiment: Growth inhibition of Mycobacterium tuberculosis H37Ra ATCC 25177 at active stage at 12.5 ug/ml measured after 8 days by XTT dye based two fold dilution method relative to control; format: functional; conditions: H37Ra ATCC 25177, 192 h, read-out: GI
[20] = test system: Mycobacterium tuberculosis; experiment: Growth inhibition of Mycobacterium bovis BCG ATCC 35743 at active stage at 12.5 ug/ml measured after 8 days by nitrate reductase dye based two fold dilution method relative to control; format: functional; conditions: BCG str. ATCC 35743, 192 h, read-out: GI
Aspergillus flavus = experiment: Antifungal activity against Aspergillus flavus NCIM 539 by standard agar method; format: functional
How it was run: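 MICs determined by standard agar method; DMSO as solvent control.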

Bacillus subtilis [21] = experiment: Growth inhibition of Bacillus subtilis NCIM 2079 at 3 ug/ml measured after 12 hrs relative to control; format: functional; conditions: NCIM 2079, 12 h, read-out: GI; how it was run: as §3
[22] = test system: Mycobacterium tuberculosis; experiment: Growth inhibition of Mycobacterium tuberculosis H37Ra ATCC 25177 at dormant stage at 1.56 ug/ml measured after 12 days by XTT dye based two fold dilution method relative to control; format: functional; conditions: H37Ra ATCC 25177, 288 h, read-out: GI; how it was run: as §1
[23] = test system: Mycobacterium tuberculosis; experiment: Growth inhibition of Mycobacterium bovis BCG ATCC 35743 at dormant stage at 50 ug/ml measured after 12 days by nitrate reductase dye based two fold dilution method relative to control; format: functional; conditions: BCG str. ATCC 35743, 288 h, read-out: GI; how it was run: as §2
Staphylococcus aureus [24] = experiment: Growth inhibition of Staphylococcus aureus NCIM 2010 at 10 ug/ml measured after 12 hrs relative to control; format: functional; conditions: NCIM 2010, 12 h, read-out: GI; how it was run: as §3
[25] = test system: Mycobacterium tuberculosis; experiment: Growth inhibition of Mycobacterium tuberculosis H37Ra ATCC 25177 at active stage at 6.25 ug/ml measured after 8 days by XTT dye based two fold dilution method relative to control; format: functional; conditions: H37Ra ATCC 25177, 192 h, read-out: GI; how it was run: as §1
[26] = test system: Mycobacterium tuberculosis; experiment: Growth inhibition of Mycobacterium bovis BCG ATCC 35743 at dormant stage at 30 ug/ml measured after 12 days by nitrate reductase dye based two fold dilution method relative to control; format: functional; conditions: BCG str. ATCC 35743, 288 h, read-out: GI; how it was run: as §2
[27] = Selectivity index, ratio of GI50 for human THP1 cells to MIC for Mycobacterium tuberculosis H37Ra ATCC 25177 at dormant stage; format: toxicity, cell-based, THP-1; conditions: read-out: Selectivity Index
How it was run: (§5)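 SI is the cell-line GI50 divided by the dormant-stage mycobacterial MIC. […] THP-1 macrophages were PMA-differentiated for 24 h.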

[28] = Selectivity index, ratio of GI50 for human HeLa cells to MIC for Mycobacterium tuberculosis H37Ra ATCC 25177 at dormant stage; format: toxicity, cell-based; conditions: read-out: Selectivity Index; how it was run: as §5

Compound	IC50 [1]	IC90 [1]	inhibition of growth at 25 µg/mL [2]	inhibition of growth at 6.25 µg/mL [3]	inhibition of growth at 30 µg/mL (Pseudomonas fluorescens [4])	MIC (Pseudomonas fluorescens [5])	GI50 at 48 h [6]	inhibition at 48 h, 100 ug/ml [7]	inhibition of growth at 30 µg/mL (Escherichia coli [8])	inhibition of growth at 3 µg/mL (Staphylococcus aureus [10])	inhibition at 48 h, 100 ug/ml [11]	inhibition at 48 h, 100 ug/ml [12]	inhibition of growth at 0.78 µg/mL [13]	MIC (Escherichia coli [14])	inhibition of growth at 10 µg/mL (Bacillus subtilis [15])	inhibition of growth at 3.13 µg/mL [16]	inhibition at 48 h, 100 ug/ml [18]	inhibition of growth at 12.5 µg/mL [19]	MIC (Aspergillus flavus)	inhibition of growth at 3 µg/mL (Bacillus subtilis [21])	further results
COc1ccc2cc(/C=C3\SC(=S)NC3=O)c(Cl)nc2c1	5.7 µg/mL (≈ 16.9 µM)	21.1 µg/mL (≈ 62.6 µM)	99.8%	94%	46.2%	> 30 µg/mL	> 100 µg/mL	31.3%	35.5%	9.19%	27.6%	25.4%	-29.8%	> 30 µg/mL	-8.32%	8.88%	26.7%	83.1%	100 µg/mL (≈ 297 µM)	-4.12%	inhibition of growth at 6.25 µg/mL [9]: 96.6%; inhibition of growth at 50 µg/mL [17]: 99.9%; inhibition of growth at 12.5 µg/mL [20]: 98.9%; inhibition of growth at 1.56 µg/mL [22]: -28.4%; inhibition of growth at 50 µg/mL [23]: 100%; inhibition of growth at 10 µg/mL (Staphylococcus aureus [24]): 44%; inhibition of growth at 6.25 µg/mL [25]: 43.8%; inhibition of growth at 30 µg/mL [26]: 10.1%
O=C(O)CN1C(=O)/C(=C/c2cc3cc(F)ccc3nc2Cl)SC1=S	> 30 µg/mL	> 30 µg/mL	99.8%	100%	2.4%	> 30 µg/mL	> 100 µg/mL	14.5%	-1.67%	-0.864%	33.7%	31.2%	-24%	> 30 µg/mL	-2.7%	-12.6%	27.6%	-3.91%	100 µg/mL (≈ 261 µM)	-1.39%	inhibition of growth at 1.56 µg/mL [22]: 22.6%; inhibition of growth at 50 µg/mL [23]: 99.8%; inhibition of growth at 10 µg/mL (Staphylococcus aureus [24]): -1.12%; inhibition of growth at 6.25 µg/mL [25]: 11.3%; inhibition of growth at 30 µg/mL [26]: 28.2%
Cc1cccc2cc(/C=C3\SC(=S)NC3=O)c(Cl)nc12	4.8 µg/mL (≈ 15 µM)	18.2 µg/mL (≈ 56.7 µM)	101%	62.9%	59%	> 30 µg/mL	> 100 µg/mL	2.58%	39.9%	-3.27%	32.9%	14.9%	-16.1%	> 30 µg/mL	-0.291%	39.9%	13.2%	76.3%	100 µg/mL (≈ 312 µM)	3.54%	inhibition of growth at 6.25 µg/mL [9]: 87.8%; inhibition of growth at 50 µg/mL [17]: 98.4%; inhibition of growth at 12.5 µg/mL [20]: 99.5%; selectivity ratio [27]: 7.8; selectivity ratio [28]: 7.8; inhibition of growth at 1.56 µg/mL [22]: -17.5%; inhibition of growth at 50 µg/mL [23]: 100%; inhibition of growth at 10 µg/mL (Staphylococcus aureus [24]): -9.23%; inhibition of growth at 6.25 µg/mL [25]: 48.4%; inhibition of growth at 30 µg/mL [26]: 60.5%

Reference: ChEMBL document CHEMBL3877264, “Quinolidene-rhodanine conjugates: Facile synthesis and biological evaluation” (Eur J Med Chem, 2017)
